# Published values of several laboratories.
# Each line is one published result; the experiments were not run side by side.
# Cell line: A549
# Read-out: cell growth or viability
SMILES,test,setting,endpoint,value
CCCCC(=O)Nc1ccc(-c2ccc3ncn(CCC)c(=O)c3c2)c(F)n1,CCK-8,72 h,IC50,> 10 µM
CC(C)(C)[C@H](N)C(=O)Nc1ccccc1/N=c1\cc(-c2ccc3c(c2)OCCO3)oc2cc(F)ccc12,CCK-8,1 µM,inhibition,-4.38%
COc1ccc(NC(=O)Nc2ccc(-c3cn(Cc4ccc(Br)cc4)nn3)cc2)cc1,CCK-8,"20 µM, 72 h",viability,102%
NCCC(=O)Nc1ccccc1/N=c1\cc(-c2ccc3nc(N)oc3c2)oc2cc(O)ccc12,CCK-8,1 µM,inhibition,23.2%
CCC(=O)NCc1ccc(-c2cnc(C3CN(C(=O)c4cnc(NC(=O)[C@@H]5CC(C)(C)CN5)s4)C3)s2)c2ccccc12,,14 days,GI50,> 3 µM
O=C(NCc1cn(Cc2ccc(Br)cc2)nn1)Nc1ccccc1Br,CCK-8,"50 µM, 72 h",viability,91.5%
O=C(Nc1cccc(F)c1)Nc1nc2cc(-c3ccc4ncn(Cc5ccccc5)c(=O)c4c3)ccc2s1,MTT,72 h,IC50,3.49 µM
CCCCCCCCCCCCCCCCCCOc1cccc(CC(=O)OCC[N+](C)(C)C)c1,SRB,10 µM,inhibition,8.12%
O=C(Nc1ccc(-c2cn(Cc3ccc(Br)cc3)nn2)cc1)Nc1ccccc1Br,CCK-8,"50 µM, 72 h",viability,89%
COc1ccc(NC(=O)NCc2cn(Cc3ccc(C)cc3)nn2)cc1,CCK-8,"20 µM, 72 h",viability,70.4%
CC(C)(C)[C@H](N)C(=O)Nc1ccccc1/N=c1\cc(-c2ccc3c(c2)OCO3)oc2ccccc12,CCK-8,1 µM,inhibition,3.13%
COc1ccc(NC(=O)NCc2cn(Cc3ccc(Cl)cc3)nn2)cc1,CCK-8,"20 µM, 72 h",viability,71.9%
CCCCC(=O)Nc1ccc(-c2ccc3ncn(CCCF)c(=O)c3c2)cn1,CCK-8,72 h,IC50,1.79 µM
O=C(Nc1ccc(Cl)cc1)Nc1cccc(-c2cn(Cc3ccc(Cl)cc3)nn2)c1,CCK-8,"50 µM, 72 h",viability,101%
COc1ccc2oc(-c3ccc4nc(N)oc4c3)c/c(=N\c3ccccc3NC(=O)CCN)c2c1,CCK-8,1 µM,inhibition,39.1%
O=C(NCc1cn(Cc2ccc(Cl)cc2)nn1)Nc1ccc(Cl)cc1,CCK-8,"20 µM, 72 h",viability,61.7%
COc1ccc(NC(=O)Nc2ccc(-c3cn(Cc4ccc(Cl)cc4)nn3)cc2)cc1,CCK-8,"50 µM, 72 h",viability,98.3%
CCCCn1cnc2ccc(-c3ccc(NC(=O)Nc4ccc(C)cc4)nc3)cc2c1=O,CCK-8,72 h,IC50,> 10 µM
CCCCCCCCCCCCCCCCCCOc1cccc(CC(=O)OCC[N+]2(C)CCCC2)c1,SRB,10 µM,inhibition,13.9%
CCCn1cnc2ccc(-c3ccc(NC(=O)c4ccccc4)nc3)cc2c1=O,CCK-8,72 h,IC50,0.12 µM
CCCCCCCCCCCCCCCCCCOc1ccc(CC(=O)OCC[N+](C)(C)C)cc1,SRB,10 µM,inhibition,5.41%
COc1ccc(NC(=O)Nc2ccc(-c3cn(Cc4cccc(Cl)c4)nn3)cc2)cc1,CCK-8,"50 µM, 72 h",viability,91.2%
O=C(Nc1ccc(Cl)cc1)Nc1ccc(-c2cn(Cc3cccc(Cl)c3)nn2)cc1,CCK-8,"50 µM, 72 h",viability,73.2%
[NH2][Pt]([NH2])([Cl])[Cl],SRB,,GI50,4.9 µM
NCCCCC(=O)Nc1ccccc1/N=c1\cc(-c2ccc3c(c2)OCO3)oc2ccccc12,CCK-8,1 µM,inhibition,3.56%
N#CSCCCCOc1ccc2c(-c3ccccc3)cc(=O)oc2c1,SRB,,GI50,36 µM
CCCCn1cnc2ccc(-c3ccc(NC(=O)Nc4ccc(OC)cc4)nc3)cc2c1=O,CCK-8,72 h,IC50,> 10 µM
Cc1ccccc1Cn1cc(-c2cccc(NC(=O)Nc3ccc(F)cc3)c2)nn1,CCK-8,"50 µM, 72 h",viability,175%
COc1ccc(Cn2cnc3ccc(-c4ccc(NC(=O)c5ccccc5)nc4)cc3c2=O)cc1,CCK-8,72 h,IC50,> 10 µM
CCNC(=O)Nc1nc2cc(-c3ccc4ncn(Cc5ccccc5)c(=O)c4c3)ccc2s1,MTT,72 h,IC50,11 µM
Cc1ccc(C(=O)Nc2ccc(-c3ccc4ncn(Cc5ccccc5)c(=O)c4c3)cn2)cc1,CCK-8,72 h,IC50,> 10 µM
C[C@H](N)C(=O)Nc1ccccc1/N=c1\cc(-c2ccc3c(c2)OCCO3)oc2c([N+](=O)[O-])cccc12,CCK-8,1 µM,inhibition,0.38%
COc1ccc(NC(=O)NCc2cn(Cc3ccc(Br)cc3)nn2)cc1,CCK-8,"20 µM, 72 h",viability,102%
CCCCCCCCCCCCCCCCCCOc1cccc(CC(=O)OCCC[N+](C)(C)C)c1,SRB,10 µM,inhibition,16.2%
COc1ccc(NC(=O)Nc2cccc(-c3cn(Cc4ccc(C)cc4)nn3)c2)cc1,CCK-8,"20 µM, 72 h",viability,146%
C[C@H](N)C(=O)Nc1ccccc1/N=c1\cc(-c2ccc3c(c2)OCO3)oc2ccccc12,CCK-8,1 µM,inhibition,-2.13%
O=C(Nc1cccc(-c2cn(Cc3ccc(Br)cc3)nn2)c1)Nc1ccccc1Br,CCK-8,"50 µM, 72 h",viability,70.9%
CCCCCC(=O)Nc1ccc(-c2ccc3ncn(CCC)c(=O)c3c2)cn1,CCK-8,72 h,IC50,0.17 µM
COc1ccc2/c(=N/c3ccccc3NC(=O)N3CCOCC3)cc(-c3ccc4c(c3)OCCO4)oc2c1,CCK-8,1 µM,inhibition,2.09%
O=C(Nc1ccc(Cl)cc1)Nc1ccc(-c2cn(Cc3ccc(Cl)cc3)nn2)cc1,CCK-8,"20 µM, 72 h",viability,73.2%
